Results as given in ChEMBL document CHEMBL4513216, “Probing the Open Global Health Chemical Diversity Library for Multistage-Active Starting Points for Next-Generation Antimalarials” (ACS Infect Dis, 2020).

test: Toxicity liver stage against HepG2, at 10uM; type: cell-based; set-up: test concentration 10 uM, cell line HepG2-A16-CD81EGFP; settings: human, HepG2-A16-CD81EGFP cells; read-out: INHIBITION
Method in brief: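 Uninfected HepG2-A16-CD81EGFP cells, 3 × 10^3 per well, 1536-well, plated on prespotted compound at 10 μM final, parasite-free screening media added to match infected plates; puromycin 10 μM positive, DMSO 0.5% negative; run in parallel with 48 h PbLuc assay at 37 °C, 5% CO2; viability by CellTiter-Glo luminescence, normalized to controls.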

Row | SMILES | cytotoxicity at 10 µM
1 | CSCc1nc(CCNC(=O)c2cnn(C(C)C)c2)cs1 | -7.91%
2 | COc1ccc(F)c(CN2CCCC(O)(CNCc3ncc[nH]3)C2=O)c1 (stereo not given) | 5.87%
3 | COc1ccccc1N1CCN(CC[C@H](O)c2ccccc2)CC1=O | -0.081%
4 | O=C(NC1CCCN(CCCc2ccccc2)C1)C1=CCCCC1 (stereo not given) | -0.739%
5 | Fc1ccc(Cn2ncc3c2CN(c2noc(C4CC4)n2)C3)cc1 | -2.76%
6 | Cc1nc[nH]c1C(=O)N1CC[C@@H](NC(=O)c2ccccn2)[C@H](O)C1 | 4.61%
7 | O=C1N(Cc2ccc(F)cc2)CCCC12CCN(C1CCSCC1)C2 (stereo not given) | 1.77%
8 | O=C(CCc1cc2n(n1)CCCN(C(=O)[C@H]1CCCO1)C2)NC1CC1 | 4.78%
9 | CCc1ncc2c(n1)CN(C(=O)CCCc1ccc(OC)cc1)C2 | -7.32%
10 | Cc1c(C(=O)NCCC2CN(C)CCO2)n(C)c2c(C)cccc12 (stereo not given) | -3.83%
11 | CCOc1ccc(CN2CCNC(C(=O)NC3CC3)C2)cc1CO (stereo not given) | 2.95%
12 | CN1CCc2[nH]cnc2C12CCN(Cc1ccc3nsnc3c1)CC2 | 5.05%
13 | Cc1ccccc1-n1c(C)cc(=O)[nH]c1=O | -2.4%
14 | CC(C)(C)c1cc2ncn(CCCN3CCCCC3CO)c(=O)c2s1 (stereo not given) | -5.39%
15 | Cc1ccc(CN2CCC(c3nnc(CN4CCCCC4)n3C)CC2)o1 | -5.1%
16 | COc1cccc2c1OCC(CNC(=O)CSc1nc(N)n[nH]1)C2 (stereo not given) | 0.712%
17 | CCn1cc(CN2CCCn3nc(CCC(=O)NCCO)cc3C2)cn1 | -18.2%
18 | COc1ccc(OCc2nc(C(=O)N3CC(O)C3)co2)cc1 | -9.29%
19 | CNC(=O)C1(c2cnccn2)CCCN1C(=O)c1ccn(C)n1 (stereo not given) | -5.15%
20 | Cc1nc(C)n(C2CCCN(C(=O)CCOc3cccc(F)c3)C2)n1 (stereo not given) | -1.79%
21 | CCN1N=C(C(=O)N2CCCC(c3nc(C)cs3)C2)CCC1=O (stereo not given) | -3.12%
22 | CCn1cnnc1C1CCN(C(=O)c2cc(F)ccc2OC)CC1 | -3.35%
23 | CC(C)Oc1ccc(Cl)c(C(=O)N2CCN(CCO)CC2)n1 | -3.82%
24 | CCn1cc(CN2CCCN(C(=O)CCc3ccccc3)CC2)cn1 | -7.9%
25 | O=C(c1ccc2[nH]nnc2c1)N1CCC(Nc2cccnn2)CC1 | -1.49%
26 | O=C1COc2ccc(C(=O)NS(=O)(=O)c3cc(F)ccc3F)cc2N1 | -4.92%
27 | COc1ccccc1OCCC(=O)N1CCCC1Cn1cccn1 (stereo not given) | -5.19%
28 | COc1ccc(C(=O)N(Cc2cnn(C)c2)C(C)C)cc1OC(F)F | -5.17%

Row | SMILES | cytotoxicity at 10 µM
29 | CCOc1cc(C(=O)N2CCCC(c3noc(C)n3)C2)ccc1OC (stereo not given) | -3.33%
30 | O=C1NCCN1C1CCCN(Cc2coc(-c3cccs3)n2)C1 (stereo not given) | -4.39%
31 | Cc1ccc(-n2nnc(C(=O)NCC3(CO)CC3)c2C2CC2)cc1 | -4.43%
32 | Cc1ncsc1C(=O)N(Cc1ccccc1)C1CC1 | -6.48%
33 | Cc1cccc(NC(=O)C2CSCN2C(=O)c2cnccn2)c1C (stereo not given) | -0.691%
34 | Cn1cnc2c1CCN(Cc1csc(C3CCCCC3)n1)C2 | -3.36%
35 | Cc1ccc(OCC(O)CN2CCC(Cn3cc(C)cn3)CC2)cc1 (stereo not given) | -3.17%
36 | CC(OCc1ccccc1)C(=O)NCc1ccc(N(C)C)cc1 (stereo not given) | -12%
37 | CCc1nnc2n1CCN(C(=O)c1cc3cc(F)ccc3[nH]1)C2 | -9.52%
38 | CN(C)S(=O)(=O)c1ccc(CN2CCCC2c2ccccc2)o1 (stereo not given) | -5.72%
39 | Cc1cnn(CC2CN(Cc3nnc(C4CC4)o3)CCO2)c1 (stereo not given) | -11.8%
40 | Cc1ccc(NC(=O)C2CSCN2C(=O)c2cnccn2)c(C)c1 (stereo not given) | -8.6%
41 | CN1CCCC1CNC(=O)CCCOCc1ccccc1 (stereo not given) | -5.59%
42 | COc1c(CNC(c2ccc(F)cc2)C(C)(C)C)c(C)nn1C (stereo not given) | 0.0161%
43 | CCN(Cc1ccc2c(c1)OCO2)C(=O)CCc1c(C)nc(C)[nH]c1=O | -4.61%
44 | Cc1cc2n(n1)CC(CNCc1ccc(-n3cccn3)nc1)CN2 (stereo not given) | -10.5%
45 | CCc1nc(CN2CCCN(C(=O)c3cn[nH]c3CC)CC2)cs1 | -7.21%
46 | O=C(CN(C1=NCCCC1)c1ccccc1)c1ccc2c(c1)OCCO2 | 8.9%
47 | NCC1[C@H]2CN(CCc3ccccc3)C[C@@H]12 (stereo not given in full) | 5.22%
48 | COc1ccc(CN2CC[C@@H](O)[C@@H]2Cc2cnn(C)c2)cc1 | -68.3%
49 | c1cnc(N2CC3(CCN(C4CCOCC4)CC3)c3ccccc32)nc1 | -6.32%
50 | O=C([C@@H]1C[C@@H]2CCN(Cc3ccc4c(c3)OCO4)C[C@@H]2O1)N1CCCC1 | -2.46%
51 | CC[C@H](N)Cn1nc(-c2cccs2)oc1=O | 1.75%
52 | CN(C)CCOCC1CN(Cc2ccc(F)cc2)Cc2nnn(C)c21 (stereo not given) | 4.59%
53 | Cn1cnc2c1C(COCC1CCOCC1)CN(c1ncccn1)C2 (stereo not given) | -74.1%
54 | Cc1cc(C(=O)N2CCCC3(COCCN(c4ncccn4)C3)C2)[nH]n1 (stereo not given) | -3.58%
55 | CC(C)(C)c1cc(CN2C[C@H]3CC[C@@H](C2)N(Cc2ccccn2)C3)n[nH]1 | 0.541%
